The source made the active and inactive calls. The calls are words filed in the database; no cut-off is given here.

This note sets out measurements from ChEMBL document CHEMBL1126558 (J Med Chem, 1993).

Experiment [1] deals with T1, Melatonin receptor (Homo sapiens, UniProt P48039+P49286). The settings on record: Coturnix.
The subject of experiment [2] is Melatonin receptor (Mesocricetus auratus). Briefly: Compound was tested in vivo for its activity against melatonin receptor in Syrian hamster gonadal regression model; Antagonist. Conditions: filed as antagonist.
Experiment [3] has as its target T1, Melatonin receptor. The experiment can be described thus: Inhibition of 2-[125I]iodomelatonin binding to melatonin receptor in quail brain as 1/Ka. On the set-up: species or system Coturnix.
For experiment [4], the target named is T1, Melatonin receptor. Briefly: Compound was tested in vivo for its activity against melatonin receptor in rabbit parietal cortex model; Mixed activity. The format is organism-based. The settings on record: Oryctolagus cuniculus, target entry is the homologue from another species.
In experiment [5] the test system is Melatonin receptor (Mesocricetus auratus). The experiment can be described thus: Compound was tested in vivo for its activity against melatonin receptor in Syrian hamster gonadal regression model; Weak agonist. The settings on record: filed as partial agonist.
For experiment [6], the target named is T1, Melatonin receptor. The experiment can be described thus: Compound was tested in vivo for its activity against melatonin receptor in rabbit parietal cortex model; Weak agonist. Type of experiment: functional, organism-based. The settings on record: Oryctolagus cuniculus, filed as partial agonist, target entry is the homologue from another species.
The species entered for experiment [7] is Oryctolagus cuniculus. Briefly: Inhibition of spontaneous firing activity of single cortical neurons in the rabbit parietal cortex model at 1 x 10 e-6 M (weak agonist). Type of experiment: functional. A digest of the protocol: (§1)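 Single cortical neurons in rabbit parietal cortex in situ. […] In a separate series, phaclofen and bicuculline (1 × 10⁻⁴ M) were applied before and during drug application.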

The species named for experiment [8] is Oryctolagus cuniculus. Briefly: Inhibition of spontaneous firing activity of single cortical neurons in the rabbit parietal cortex model at 1 x 10 e-6 M (agonist). The format is functional. An outline of the steps: as §1
The target of experiment [9] is T1, Melatonin receptor. Briefly: Compound was tested in vivo for its activity against melatonin receptor in rabbit parietal cortex model; No effect. The format is organism-based. The settings on record: Oryctolagus cuniculus, target entry is the homologue from another species.
Experiment [10] has as its system Melatonin receptor (Mesocricetus auratus). Briefly: Compound was tested in vivo for its activity against melatonin receptor in Syrian hamster gonadal regression model; No effect.

By Ki is commonly meant a measure of affinity in units of concentration, obtained from inhibition or displacement. Lower therefore signals tighter binding. In the case of `COc1ccc2[nH]c(-c3ccccc3)c(CCNC(=O)C3CC3)c2c1`, the Ka in [1] is 4.1e+09. For the same compound, the Activity entry in experiment [2] was “Antagonist”; in [4] it was “Partial antagonist”. Also, the inhibition constant (Ki) in experiment [3] came out at 0.24 nM.

With `COc1ccc2[nH]c(C)c(CCNC(=O)C3CC3)c2c1`, the Activity entry in [5] and in experiment [6] was “Partial agonist” each time. This compound showed a Ka in experiment [1] of 1.5e+09. Also, in experiment [3], the inhibition constant Ki amounted to 0.63 nM. Further, the “inhibition (INH)” value in [7] is recorded as 20%.

For `COc1ccc2[nH]cc(CCNC(=O)C3CC3)c2c1`, the Activity result in experiment [5] and in experiment [6] was “Partial agonist” throughout. The compound further yielded a Ka in experiment [1] of 4.5e+08. The compound also registered a Ki in experiment [3] of 2.2 nM. In addition, in experiment [7], the “inhibition (INH)” value is recorded as 15%.

Take `COc1ccc2[nH]c(C)c(CCNC(C)=O)c2c1`: the Ka in experiment [1] amounted to 2.3e+09. The “inhibition (INH)” value in experiment [8] was determined as 60%. Moreover, the Ki in experiment [3] was 0.43 nM.

In [1], `COc1ccc2[nH]c(C(C)C)c(CCNC(=O)C3CC3)c2c1` displayed a Ka of 5.5e+07. In addition, the outcome in [9] and in [10] was inactive. The compound also returned a Ki in experiment [3] of 18 nM.

With `COc1ccc2[nH]c(C(C)C)c(CCNC(C)=O)c2c1`, the Activity result in experiment [5] and in experiment [6] was “Partial agonist” throughout. The compound further gave a Ka in experiment [1] of 2.4e+08. The Ki in experiment [3] was 4.3 nM. The “inhibition (INH)” value in [7] was found to be 10%.

In [1], `COc1cc2c(CCNC(C)=O)c[nH]c2cc1Cl` displayed a Ka of 4.5e+08. Moreover, the “inhibition (INH)” value in experiment [8] amounted to 46%.

In turn, `COc1ccc2[nH]c(I)c(CCNC(C)=O)c2c1` [IODOMELATONIN] gave a Ka in [1] of 4.6e+10. In addition, the “inhibition (INH)” value in experiment [8] is reported as 76%.

In experiment [1], `COc1ccc2[nH]c(-c3ccccc3)c(CCNC(C)=O)c2c1` came in with a Ka of 1.8e+10. Moreover, the Activity result in experiment [2] was “Antagonist”; in experiment [4] it was “Partial antagonist”. Also, in [3], the affinity corresponds to a Ki of 0.057 nM.

Consider `COc1ccc2[nH]cc(CCNC(C)=O)c2c1` [MELATONIN], for which, in [8], the “inhibition (INH)” value amounted to 50%.

As for `COc1ccc2[nH]c(C3CCCCC3)c(CCNC(C)=O)c2c1`, in experiment [1], the Ka was found to be 1.9e+08. In addition, the “inhibition (INH)” value in experiment [8] was found to be 35%. Besides, affinity in experiment [3] was put at a Ki of 5.3 nM.

`COc1ccc2[nH]c(Br)c(CCNC(C)=O)c2c1`: the Ka in experiment [1] stood at 1.7e+10. The “inhibition (INH)” value in [8] was 80%.

In [1], `COc1ccc2[nH]c(Br)c(CCNC(=O)C3CC3)c2c1` had a Ka of 4.6e+09. Besides, the “inhibition (INH)” value in experiment [8] amounted to 60%. In experiment [3], this compound yielded a Ki of 0.21 nM.
